Data: ChEMBL document CHEMBL1777721, “Phenolic compounds with NF-κB inhibitory effects from the fungus Phellinus baumii” (Bioorg Med Chem Lett, 2011)

How the values were obtained:
[1] = Inhibition of basal NF-kappaB-dependent reporter gene transcription in androgen-insensitive human PC3 cells
LNCaP = assay: Inhibition of LPS-induced NF-kappaB-dependent reporter gene transcription in androgen-sensitive human LNCap cells; type: cell-based; conditions: for inhibition: dose or concentration not given here
Procedure, shortened: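 Luciferase NF-κB reporter assay in androgen-sensitive LNCaP prostate cancer cells. Cells were pretreated with the test compound, then stimulated with LPS to activate NF-κB. Reporter activity was read at three concentrations and expressed as percent reduction of the LPS-induced signal.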

[2] = Homo sapiens, PC-3, read-out: IC50

Row | SMILES | IC50 [1, 2] | IC50 ([1]; pc-3) | Activity (LNCaP) | inhibition (LNCaP)
1 | O=C1C[C@@H](c2ccc(O)cc2)Oc2cc(O)c(Cc3ccccc3O)c(O)c21 | 54.5 µM | – | – | –
2 | CC(=O)/C(=C\c1ccc(O)c(O)c1)c1c(O)cc(/C=C/c2ccc(O)c(O)c2)oc1=O [INTERFUNGIN B] | 71.2 µM | – | – | –
3 | O=c1oc(/C=C/c2ccc(O)c(O)c2)cc2oc3cc(O)c(O)cc3c12 [PHELLIBAUMIN A] | 53 µM | – | – | –
4 | O=c1oc(/C=C/c2ccc(O)c(O)c2)cc(O)c1/C(=C/c1ccc(O)c(O)c1)c1cc2oc(=O)c3cc(O)c(O)cc3c2c(=O)o1 [PHELLIBAUMIN C] | 62.3 µM | – | – | –
5 | O=C(O)/C(=C\c1ccc(O)c(O)c1)c1c(O)cc(/C=C/c2ccc(O)c(O)c2)oc1=O [PHELLIBAUMIN D] | 74.6 µM | – | – | –
6 | CCOC(=O)/C(=C\c1ccc(O)c(O)c1)c1c(O)cc(/C=C/c2ccc(O)c(O)c2)oc1=O [PHELLIBAUMIN E] | 52.9 µM | – | – | –
7 | O=c1oc2cc(O)c1-c1cc(O)c(O)cc1/C=C/c1cc3c(c(=O)o1)[C@H](c1cc(O)c(c(=O)o1)-c1cc(O)c(O)cc1/C=C/c1cc4c(c(=O)o1)[C@H]2[C@@H](c1ccc(O)c(O)c1)O4)[C@@H](c1ccc(O)c(O)c1)O3 [PHELLIGRIDIMER A] | – | Not Active | – | –
8 | O=c1oc2cc(-c3c(-c4ccc(O)c(O)c4)oc4cc(/C=C/c5ccc(O)c(O)c5)oc(=O)c34)oc(=O)c2c2cc(O)c(O)cc12 [PHELLIGRIDIN H] | 84.9 µM | – | – | –
9 | O=C1C[C@H](c2ccc(O)cc2)Oc2cc(O)c(Cc3ccccc3O)c(O)c21 [PHELLIGRIN A] | 54.5 µM | – | Dose-dependent effect | 18.4%

The remaining compounds from weak to strong by IC50 [1, 2], led by results:

Row | IC50 [1, 2] | IC50 ([1]; pc-3) | SMILES | Activity (LNCaP) | inhibition (LNCaP)
10 | 41.4 µM | – | O=C(O)CC1Oc2cc(/C=C/c3ccc(O)c(O)c3)oc(=O)c2-c2cc(O)c(O)cc21 (stereo not given) [PHELLIBAUMIN B] | – | –
11 | 36.4 µM | – | COc1cc2c(c(O)c1Cc1ccccc1O)C(=O)C[C@H](c1ccc(O)cc1)O2 | Dose-dependent effect | 35%
12 | 36.4 µM | – | COc1cc2c(c(O)c1Cc1ccccc1O)C(=O)C[C@@H](c1ccc(O)cc1)O2 | – | –
13 | 22.5 µM | – | COc1cc(O)c2c(c1Cc1ccccc1O)O[C@H](c1ccc(O)cc1)CC2=O | – | –
14 | 22.5 µM | – | COc1cc(O)c2c(c1Cc1ccccc1O)O[C@@H](c1ccc(O)cc1)CC2=O [METHYLPHELLIGRIN B] | Dose-dependent effect | 62.5%
